pEC50, pIC50: −log10 of the molar value. Calls of active or inactive are those of the source. The calls are words filed in the database; no cut-off is given here.
What was measured:
Assay type in all cases: functional, cell-based
K562 = test: Antileukemic activity against human K562 cells after 48 hrs by XTT assay; details: K562, 48 h
Outline: (§1)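 XTT read-out of mitochondrial metabolism after 48 h incubation with compound (up to 10 µM in first screen). XTT reagent added to cells, formazan absorbance read at 490 nm. Each assay run in quadruplicate. IC50 derived; standard deviation reported. Resistant K562 line obtained by chronic imatinib exposure for 6 months.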

SKM1-R = test: Induction of apoptosis in human SKM1-R cells assessed as caspase 3 cleavage at 10 uM by Western blot method
SKM1-S = test: Induction of apoptosis in human SKM1-S cells assessed as caspase 3 cleavage at 1 uM by Western blot method
[1] = Antiproliferative activity against human SKM1-R cells after 48 hrs by XTT assay
[2] = Antiproliferative activity against human SKM1-R cells after 48 hrs by DAPI-staining-based flow cytometric method
Outline: (§2)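 Flow cytometry of DAPI incorporation after 48 h incubation with compound; DL50 derived. SKM1 grown in RPMI with 10% FCS at 37°C, 5% CO2, with penicillin/streptomycin.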

[3] = Antiproliferative activity against human SKM1-S cells after 48 hrs by DAPI-staining-based flow cytometric method; outline: as §2
[4] = Antiproliferative activity against human SKM1-S cells after 48 hrs by XTT assay; outline: as §1

Row | pIC50 (K562) | Compound | further results
1 | 6.15 | CCOC(=O)C#Cc1c(C(=O)OCC)nnn1[C@@H]1O[C@H](COC(C)=O)[C@@H](OC(C)=O)[C@H]1OC(C)=O | 
2 | < 5.00 | CCOC(=O)c1nnn([C@@H]2O[C@H](CO)[C@H]3OC(C)(C)O[C@H]32)c1C#Cc1ccc(F)cc1 | 
3 | < 5.00 | CCCCCCCC#Cc1c(C(=O)OCC)nnn1[C@@H]1O[C@H](CO)[C@H]2OC(C)(C)O[C@H]21 | 
4 |  | Nc1ncn([C@@H]2O[C@H](CO)[C@@H](O)[C@H]2O)c(=O)n1 [AZACITIDINE] | Activity (SKM1-R): inactive; Activity (SKM1-S): Active; pIC50 [1]: < 5.00; pEC50 [2]: < 5.00; pEC50 [3]: 6.29; pIC50 [4]: 6.30
5 | < 5.00 | COC(=O)c1nnn([C@@H]2O[C@H](CO)[C@H]3OC(C)(C)O[C@H]32)c1I | 
6 | < 5.00 | CCOC(=O)c1nnn([C@@H]2O[C@H](COC(C)=O)[C@@H](OC(C)=O)[C@H]2OC(C)=O)c1C(=O)c1ccc(C)cc1 | 
7 | 6.70 | CCOC(=O)C#Cc1c(C(=O)OCC)nnn1[C@@H]1O[C@H](COC(C)=O)[C@H](OC(C)=O)[C@H]1OC(C)=O | 
8 | 6.82 | CCCC1(CCC)O[C@@H]2[C@H](O1)[C@@H](CO)O[C@H]2n1nnc(C(=O)OCC)c1C#CC(=O)OCC | 
9 | 6.30 | CCOC(=O)C#Cc1c(C(=O)OCC)nnn1[C@@H]1O[C@H](CO)[C@H]2O[C@@](C)(c3ccccc3)O[C@H]21 | 
10 | < 5.00 | CCOC(=O)c1nnn([C@@H]2O[C@H](COC(C)=O)[C@@H](OC(C)=O)[C@H]2OC(C)=O)c1-c1cccs1 | 
11 | 3.10 | NC(=O)c1ncn([C@@H]2O[C@H](CO)[C@@H](O)[C@H]2O)c1N [ACADESINE] | 
12 | < 5.00 | CCOC(=O)c1nnn([C@@H]2O[C@H](COC(C)=O)[C@@H](OC(C)=O)[C@H]2OC(C)=O)c1C(=O)c1ccco1 | 
13 | < 5.00 | CCOC(=O)c1nnn([C@@H]2O[C@H](COC(C)=O)[C@@H](OC(C)=O)[C@H]2OC(C)=O)c1C(=O)c1cccs1 | 
14 | < 5.00 | CCOC(=O)c1nnn([C@@H]2O[C@H](COC(C)=O)[C@@H](OC(C)=O)[C@H]2OC(C)=O)c1I | 
15 | 6.30 | CCOC(=O)C#Cc1c(C(=O)OCC)nnn1[C@@H]1O[C@H](COC(C)=O)[C@H]2OC(C)(C)O[C@H]21 | 
16 | 5.84 | COC(=O)C#Cc1c(C(=O)OC)nnn1[C@@H]1O[C@H](CO)[C@H]2OC(C)(C)O[C@H]21 | 
17 | 6.26 | CCOC(=O)C#Cc1c(C(=O)OCC)nnn1[C@@H]1O[C@H](COC)[C@H]2OC(C)(C)O[C@H]21 | 
18 | 6.70 | CCOC(=O)C#Cc1c(C(=O)OCC)nnn1[C@H]1C[C@H](OC(C)=O)[C@@H](COC(C)=O)O1 | 
19 | 5.60 | CC(=O)OC[C@H]1O[C@@H](n2nnc(C(=O)OC(C)(C)C)c2C#CC(=O)OC(C)(C)C)[C@H](OC(C)=O)[C@@H]1OC(C)=O | 
20 | 5.94 | CC(C)(C)OC(=O)C#Cc1c(C(=O)OC(C)(C)C)nnn1[C@@H]1O[C@H](CO)[C@H]2OC(C)(C)O[C@H]21 | 
21 | 6.70 | CCOC(=O)C#Cc1c(C(=O)OCC)nnn1[C@H]1O[C@@H](COC(C)=O)[C@H](OC(C)=O)[C@@H]1OC(C)=O | 
22 | 6.10 | CCOC(=O)C#Cc1c(C(=O)OCC)nnn1[C@@H]1O[C@H](COC)[C@@H](OC)[C@H]1OC | 
23 | 6.82 | COC(=O)C#Cc1c(C(=O)OC)nnn1[C@@H]1O[C@H](COC(C)=O)[C@H]2OC(C)(C)O[C@H]21 | 
24 | < 5.00 | CCOC(=O)c1nnn([C@@H]2O[C@H](CO)[C@H]3OC(C)(C)O[C@H]32)c1I | 
